Results from ChEMBL document CHEMBL1123878, “Potential antitumor agents. 50. In vivo solid-tumor activity of derivatives of N-[2-(dimethylamino)ethyl]acridine-4-carboxamide” (J Med Chem, 1987).

Experiments:
P388 = assay: (§1) Percentage increase in life span of tumor bearing animals compared to non treated, tumor-bearing controls when treated at the optimal dose of 20 mg/kg/day intraperitoneally; assay type: functional; conditions: Mus musculus, P388, ip; route intraperitoneal
[1] = tested on: Lewis lung carcinoma cell line; assay: as §1; assay type: functional; conditions: Mus musculus, ip, route intraperitoneal
[2] = Lipophilicity index (Rm) (HPLC); assay type: physicochemical
L1210 = assay: Inhibition murine leukemia L1210 cell growth in culture; assay type: functional, cell-based; conditions: Mus musculus
In short: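 IC50 is the drug concentration, in nM, that inhibits growth of the cultured cell line by 50%.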

## CN(C)CCNC(=O)c1cccc2cc3cccc(Cl)c3nc12.Cl.Cl
P388
  ILS at 20 mg/kg/day: 91%
[1]
  ILS at 20 mg/kg/day: 92%
[2]
  Rm: -0.21
L1210
  IC50: 6.9 nM
